ChEMBL document CHEMBL1150057, “Bioactive ergost-5-ene-3 beta, 7 alpha-diol derivatives from Pseudobersama mossambicensis” (J Nat Prod, 1992)

What was measured:
Saccharomyces cerevisiae [1] = experiment: DNA damaging activity against RS322YK rad52 DNA repair gene deficient Saccharomyces cerevisiae mutant assessed as drug level required to produce 12 mm zone of inhibition after 48 hrs; format: functional
How it was run: (§1)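 Yeast agar-well diffusion: strain plated on YPD agar (7 mm layer); 6 mm wells cut with cork borer; sample dissolved in DMSO-MeOH (1:1), 100 μl per well. Plates read after 48 h at 30°. IC12 = concentration (μg/ml) giving a 12 mm inhibition zone, taken from dose-response curves by linear regression (log dose as Y, zone size as X).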

Saccharomyces cerevisiae [2] = experiment: DNA damaging activity against RS188N rad DNA repair gene expressing wild type Saccharomyces cerevisiae assessed as drug level required to produce 12 mm zone of inhibition after 48 hrs; format: functional; how it was run: as §1
Saccharomyces cerevisiae [3] = experiment: DNA damaging activity against RS167N rad6 DNA repair gene deficient Saccharomyces cerevisiae mutant assessed as drug level required to produce 12 mm zone of inhibition after 48 hrs; format: functional; how it was run: as §1
P388 = experiment: Cytotoxicity against mouse P388 cells; format: functional, cell-based

Structure (SMILES)	IC12 (Saccharomyces cerevisiae [1]) [µg/mL]	IC12 (Saccharomyces cerevisiae [2]) [µg/mL]	IC12 (Saccharomyces cerevisiae [3]) [µg/mL]	IC50 (P388) [µM]
CC(C)C(O)(CO)CC[C@@H](C)[C@H]1CC[C@H]2[C@@H]3[C@H](O)C=C4C[C@@H](O)CC[C@]4(C)[C@H]3CC[C@]12C (stereo partly drawn)	1	> 100	–	–
C=C(CC[C@@H](C)[C@H]1CC[C@H]2[C@@H]3[C@H](O)C=C4C[C@@H](O)CC[C@]4(C)[C@H]3CC[C@]12C)C(C)C	8	> 1500	12	4.3
CC(C)C1(CC[C@@H](C)[C@H]2CC[C@H]3[C@@H]4[C@H](O)C=C5C[C@@H](O)CC[C@]5(C)[C@H]4CC[C@]23C)CO1 (stereo partly drawn)	0.4	> 50	6	–
CC[C@@]1(O)C(=O)OCc2c1cc1n(c2=O)Cc2cc3ccccc3nc2-1 [CAMPTOTHECIN]	0.6	–	8.7	–
COC1=C(N)C(=O)c2nc(-c3nc(C(=O)O)c(C)c(-c4ccc(OC)c(OC)c4O)c3N)ccc2C1=O [STREPTONIGRIN]	0.4	–	2.4	–
